# Calls of active or inactive are those of the source. No cut-off for these calls is given here.
# How the values were obtained:
# [1] = Cytotoxicity against human MT4 cells after 96 hrs by MTT assay; assay type: cell-based
# Escherichia coli [2] = assay: Antibacterial activity against Escherichia coli ATCC 10538 at 400 ug/disc after 18 hrs by disc diffusion method; assay type: functional, organism-based
# Procedure, shortened: (§1)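 Disc diffusion per CLSI on Mueller–Hinton II agar; 9 mm paper discs loaded from methanol or DMSO solutions to 400 µg per disc, dried; growth inhibition zone diameter read after 18 h at 35 °C.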
# [3] = tested on: Bordetella bronchiseptica; assay: Antibacterial activity against Bordetella bronchiseptica ATCC 4617 at 400 ug/disc after 18 hrs by disc diffusion method; assay type: functional, organism-based; procedure, shortened: as §1
# Mus musculus [4] = assay: Toxicity in Albino Swiss mouse assessed as motor coordination administered at doses equivalent to 0.1 ED50, ip by rota rod test; assay type: organism-based; conditions: in vivo
# Bacillus subtilis = assay: Antibacterial activity against Bacillus subtilis ATCC 6633 at 400 ug/disc after 18 hrs by disc diffusion method; assay type: functional; conditions: ATCC 6633, 18 h, read-out: DIZ; procedure, shortened: as §1
# Enterococcus hirae = assay: Antibacterial activity against Enterococcus hirae ATCC 10541 at 400 ug/disc after 18 hrs by disc diffusion method; assay type: functional; procedure, shortened: as §1
# Candida parapsilosis = assay: Antifungal activity against Candida parapsilosis ATCC 22019 at 400 ug/disc after 18 hrs by disc diffusion method; assay type: functional, organism-based
# Procedure, shortened: (§2)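 Yeasts tested by disc diffusion (CLSI) on RPMI agar with 2% glucose; 9 mm paper discs bearing 400 µg compound from methanol or DMSO solution; inhibition zone diameter read after 18 h at 35 °C.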
# Mus musculus [5] = assay: Anticonvulsant activity in Albino Swiss mouse assessed as protection against pentylenetetrazole-induced mortality administered at doses equivalent to 0.1 ED50, ip; assay type: functional, organism-based
# Mus musculus [6] = assay: Toxicity in Albino Swiss mouse assessed as motor coordination administered at doses equivalent to 0.1 ED50, ip by chimney test; assay type: organism-based; conditions: in vivo
# Mus musculus [7] = assay: Toxicity in Albino Swiss mouse assessed as effect on amphetamine-induced hyperactivity administered at doses equivalent to 0.1 ED50, ip; assay type: organism-based; conditions: in vivo
# Procedure, shortened: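 Compound i.p. in 0.5% methylcellulose 60 min before test; amphetamine 5 mg/kg s.c. 30 min before test; single mice in photoresistor actometers, light-beam crossings counted for 30 min.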
# Staphylococcus aureus [8] = assay: Antibacterial activity against Staphylococcus aureus ATCC 29213 at 400 ug/disc after 18 hrs by disc diffusion method; assay type: functional; procedure, shortened: as §1
# Micrococcus luteus [9] = assay: Antibacterial activity against Micrococcus luteus ATCC 10240 at 400 ug/disc after 18 hrs by disc diffusion method; assay type: functional; conditions: ATCC 10240, 18 h, read-out: DIZ; procedure, shortened: as §1
# Mus musculus [10] = assay: Reduction of body temperature in normothermic Albino Swiss mouse administered at doses equivalent to 0.1 ED50, ip measured in rectum by thermistor thermometer analysis; assay type: ADME, organism-based; conditions: in vivo
# Mus musculus [11] = assay: Toxicity in Albino Swiss mouse assessed as locomotor activity administered at doses equivalent to 0.1 ED50, ip measured after 1 hr for 30 mins; assay type: organism-based; conditions: in vivo
# Procedure, shortened: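 Spontaneous locomotor activity of single male Albino Swiss mice in photoresistor actometers (two light beams), beam crossings recorded for 30 min, starting 60 min after i.p. compound in 0.5% methylcellulose.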
# Mus musculus [12] = assay: Antinociceptive activity in Albino Swiss mouse administered at doses equivalent to 0.025 to 0.1 ED50, ip; assay type: functional, organism-based
# Pseudomonas aeruginosa [13] = assay: Antibacterial activity against Pseudomonas aeruginosa ATCC 27853 at 400 ug/disc after 18 hrs by disc diffusion method; assay type: functional, organism-based; procedure, shortened: as §1
# Pseudomonas aeruginosa [14] = assay: Antibacterial activity against Pseudomonas aeruginosa NCTC 6749 at 400 ug/disc after 18 hrs by disc diffusion method; assay type: functional, organism-based; procedure, shortened: as §1
# Mus musculus [15] = assay: Anticonvulsant activity in Albino Swiss mouse assessed as protection against pentylenetetrazole-induced severity of clonic or tonic seizures administered at doses equivalent to 0.1 ED50, ip; assay type: functional, organism-based
# Pseudomonas aeruginosa [16] = assay: Antibacterial activity against Pseudomonas aeruginosa ATCC 15442 at 400 ug/disc after 18 hrs by disc diffusion method; assay type: functional, organism-based; procedure, shortened: as §1
# Proteus vulgaris = assay: Antibacterial activity against Proteus vulgaris NCTC 4635 at 400 ug/disc after 18 hrs by disc diffusion method; assay type: functional, organism-based; procedure, shortened: as §1
# Candida albicans [17] = assay: Antifungal activity against Candida albicans ATCC 90028 at 400 ug/disc after 18 hrs by disc diffusion method; assay type: functional, organism-based; procedure, shortened: as §2
# [18] = tested on: Human immunodeficiency virus 1; assay: Antiviral activity against HIV1 infected in human MT4 cells assessed as virus-induced cytopathogenicity after 4 days by MTT assay; assay type: functional, organism-based; conditions: Human immunodeficiency virus 1, MT4, 96 h
# [19] = tested on: Staphylococcus epidermidis; assay: Antibacterial activity against Staphylococcus epidermidis ATCC 12228 at 400 ug/disc after 18 hrs by disc diffusion method; assay type: functional; procedure, shortened: as §1
# Bacillus cereus = assay: Antibacterial activity against Bacillus cereus ATCC 11778 at 400 ug/disc after 18 hrs by disc diffusion method; assay type: functional; procedure, shortened: as §1
# Staphylococcus aureus [20] = assay: Antibacterial activity against Staphylococcus aureus ATCC 6538 at 400 ug/disc after 18 hrs by disc diffusion method; assay type: functional; procedure, shortened: as §1
# Mus musculus [21] = assay: Reduction of 5-hydroxytryptophan-induced head twitch in Albino Swiss mouse administered at doses equivalent to 0.1 ED50, ip; assay type: functional, organism-based
# Escherichia coli [22] = assay: Antibacterial activity against Escherichia coli NCTC 8196 at 400 ug/disc after 18 hrs by disc diffusion method; assay type: functional, organism-based; procedure, shortened: as §1
# Staphylococcus aureus [23] = assay: Antibacterial activity against Staphylococcus aureus ATCC 25923 at 400 ug/disc after 18 hrs by disc diffusion method; assay type: functional; procedure, shortened: as §1
# Staphylococcus aureus [24] = assay: Antibacterial activity against Staphylococcus aureus NCTC 4163 at 400 ug/disc after 18 hrs by disc diffusion method; assay type: functional; procedure, shortened: as §1
# Escherichia coli [25] = assay: Antibacterial activity against Escherichia coli ATCC 25922 at 400 ug/disc after 18 hrs by disc diffusion method; assay type: functional, organism-based; procedure, shortened: as §1
# Candida albicans [26] = assay: Antifungal activity against Candida albicans ATCC 10231 at 400 ug/disc after 18 hrs by disc diffusion method; assay type: functional, organism-based; procedure, shortened: as §2
# Micrococcus luteus [27] = assay: Antibacterial activity against Micrococcus luteus ATCC 9341 at 400 ug/disc after 18 hrs by disc diffusion method; assay type: functional; conditions: ATCC 9341, 18 h, read-out: DIZ; procedure, shortened: as §1
# WIL2-NS = assay: Cytotoxicity against human WIL2-NS cells after 96 hrs by MTT assay; assay type: functional
# Procedure, shortened: (§3)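 Haematological tumour lines were seeded at 1 × 10^5 cells/ml in RPMI-1640 with 10% FCS plus penicillin/streptomycin. Serial dilutions from a 100 mM DMSO stock were added. After 96 h at 37 °C in 5% CO2, viability was read by MTT. The 50% proliferation-inhibiting concentration (µM) was obtained by linear regression against untreated controls, which completed at least three rounds of multiplication. Values are means of three determinations.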
# SK-MEL-28 = assay: Cytotoxicity against human SK-MEL-28 cells after 96 hrs by MTT assay; assay type: functional; conditions: SK-MEL-28, 96 h
# Procedure, shortened: (§4)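 Solid tumour lines were seeded at 1 × 10^5 cells/ml in line-specific media with 10% FCS and antibiotics. Serial dilutions from a 100 mM DMSO stock were added. After 96 h at 37 °C in 5% CO2, viability was read by MTT. The 50% growth-inhibiting concentration (µM) was obtained by linear regression versus untreated controls. Values are means of three independent determinations.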
# CCRF-SB = assay: Cytotoxicity against human CCRF-SB cells after 96 hrs by MTT assay; assay type: functional; procedure, shortened: as §3
# HepG2 = assay: Cytotoxicity against human HepG2 cells after 96 hrs by MTT assay; assay type: functional; conditions: HepG2, 96 h; procedure, shortened: as §4
# CCRF-CEM = assay: Cytotoxicity against human CCRF-CEM cells after 96 hrs by MTT assay; assay type: functional; procedure, shortened: as §3
# MCF7 = assay: Cytotoxicity against human MCF7 cells after 96 hrs by MTT assay; assay type: functional; conditions: MCF7, 96 h; procedure, shortened: as §4
# DU-145 = assay: Cytotoxicity against human DU145 cells after 96 hrs by MTT assay; assay type: functional; conditions: DU-145, 96 h; procedure, shortened: as §4
# SK-MES-1 = assay: Cytotoxicity against human SKMES1 cells after 96 hrs by MTT assay; assay type: functional; conditions: SK-MES-1, 96 h; procedure, shortened: as §4
smiles,measurement,setting,value
O=C1Nc2ccc(Cl)cc2[C@@](C#CC2CC2)(C(F)(F)F)O1 [EFAVIRENZ],CC50 at 96 h,[1],37000 nM
S=C(Nc1cccc(Br)c1)Nc1nc[nH]n1,diameter of the inhibition zone (DIZ),Escherichia coli [2],inactive
same,diameter of the inhibition zone (DIZ),[3],inactive
same,Activity,Mus musculus [4],Non-toxic
same,zone of inhibition at 400 µg/disc,Bacillus subtilis,16 mm
same,diameter of the inhibition zone (DIZ),Enterococcus hirae,inactive
same,diameter of the inhibition zone (DIZ),Candida parapsilosis,inactive
same,Activity,Mus musculus [5],inactive
same,Activity,Mus musculus [6],Non-toxic
same,Activity,Mus musculus [7],Non-toxic
same,diameter of the inhibition zone (DIZ),Staphylococcus aureus [8],inactive
same,zone of inhibition at 400 µg/disc,Micrococcus luteus [9],14 mm
same,Activity,Mus musculus [10],Toxic
same,Activity,Mus musculus [11],Non-toxic
same,Activity,Mus musculus [12],Active
same,diameter of the inhibition zone (DIZ),Pseudomonas aeruginosa [13],inactive
same,diameter of the inhibition zone (DIZ),Pseudomonas aeruginosa [14],inactive
same,Activity,Mus musculus [15],inactive
same,diameter of the inhibition zone (DIZ),Pseudomonas aeruginosa [16],inactive
same,CC50 at 96 h,[1],50000 nM
same,diameter of the inhibition zone (DIZ),Proteus vulgaris,inactive
same,diameter of the inhibition zone (DIZ),Candida albicans [17],inactive
same,EC50,[18],> 50000 nM
same,diameter of the inhibition zone (DIZ),[19],inactive
same,diameter of the inhibition zone (DIZ),Bacillus cereus,inactive
same,diameter of the inhibition zone (DIZ),Staphylococcus aureus [20],inactive
same,Activity,Mus musculus [21],Active
same,diameter of the inhibition zone (DIZ),Escherichia coli [22],inactive
same,diameter of the inhibition zone (DIZ),Staphylococcus aureus [23],inactive
same,diameter of the inhibition zone (DIZ),Staphylococcus aureus [24],inactive
same,diameter of the inhibition zone (DIZ),Escherichia coli [25],inactive
same,diameter of the inhibition zone (DIZ),Candida albicans [26],inactive
same,zone of inhibition at 400 µg/disc,Micrococcus luteus [27],15 mm
CC[C@@]1(O)C(=O)OCc2c1cc1n(c2=O)Cc2cc3ccccc3nc2-1 [CAMPTOTHECIN],CC50,WIL2-NS,5 nM
same,CC50,SK-MEL-28,70 nM
same,CC50,CCRF-SB,4 nM
same,CC50,HepG2,40 nM
same,CC50 at 96 h,[1],4 nM
same,CC50,CCRF-CEM,3 nM
same,CC50,MCF7,80 nM
same,CC50,DU-145,80 nM
same,CC50,SK-MES-1,50 nM
O=C(NC(=S)Nc1nc[nH]n1)c1ccccc1,CC50 at 96 h,[1],> 100000 nM
same,EC50,[18],> 100000 nM

# Reference: ChEMBL document CHEMBL2062460, “Disubstituted thiourea derivatives and their activity on CNS: synthesis and biological evaluation” (Eur J Med Chem, 2012)
